# Active and inactive are the calls of the source. No cut-off for these calls is given here.
# Key:
# Assay type in all cases: functional, cell-based
# [1] = target: T1, 5-hydroxytryptamine receptor 1A (Homo sapiens) (UniProt P08908); test: Agonist activity at human 5HT1A receptor expressed in HEK293 cells incubated for 1 hr by Fluo-8 dye based calcium assay
# T1 sequence (whole entry): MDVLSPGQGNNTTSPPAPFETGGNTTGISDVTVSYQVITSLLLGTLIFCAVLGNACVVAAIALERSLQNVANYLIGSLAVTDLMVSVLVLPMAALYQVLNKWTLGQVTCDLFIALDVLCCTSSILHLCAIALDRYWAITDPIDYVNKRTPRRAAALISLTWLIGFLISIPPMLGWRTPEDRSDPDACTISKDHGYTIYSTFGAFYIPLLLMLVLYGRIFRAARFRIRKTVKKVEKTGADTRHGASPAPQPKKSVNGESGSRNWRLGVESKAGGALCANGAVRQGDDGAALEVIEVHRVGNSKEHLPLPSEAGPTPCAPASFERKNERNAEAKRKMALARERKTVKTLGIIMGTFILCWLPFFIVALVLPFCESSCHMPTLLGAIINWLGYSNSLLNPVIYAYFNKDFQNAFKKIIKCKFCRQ
# Procedure, shortened: (§1)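 HEK293 cells stably expressing the human receptor, kept in DMEM with 10% FBS, seeded at 4 × 10^4 cells/well on Matrigel-coated plates and incubated overnight (5% CO2, 37 °C). Fluo-8 wash-free calcium dye loaded for 1 h at 37 °C. Samples in Hank's balanced salt solution, tested at 0.25 mM. Calcium fluorescence read on a FlexStation3 plate reader.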
# [2] = target: T2, 5-hydroxytryptamine receptor 2C (Homo sapiens) (UniProt P28335); test: Agonist activity at human 5HT2C receptor expressed in HEK293 cells incubated for 1 hr by Fluo-8 dye based calcium assay; procedure, shortened: as §1
# T2 sequence (whole entry): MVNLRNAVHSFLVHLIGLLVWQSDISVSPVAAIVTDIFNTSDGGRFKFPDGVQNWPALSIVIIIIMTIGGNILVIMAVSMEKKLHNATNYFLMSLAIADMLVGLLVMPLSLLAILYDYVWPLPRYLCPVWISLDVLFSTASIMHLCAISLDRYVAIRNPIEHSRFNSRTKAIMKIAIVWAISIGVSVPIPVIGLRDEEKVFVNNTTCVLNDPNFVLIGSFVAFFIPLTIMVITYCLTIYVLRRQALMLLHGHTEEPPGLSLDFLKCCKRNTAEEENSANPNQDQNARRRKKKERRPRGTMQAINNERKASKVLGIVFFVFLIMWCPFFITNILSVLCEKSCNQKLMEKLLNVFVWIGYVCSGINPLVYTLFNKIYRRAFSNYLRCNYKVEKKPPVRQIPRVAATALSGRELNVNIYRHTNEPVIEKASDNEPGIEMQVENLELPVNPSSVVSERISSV
# [3] = target: T3, Melatonin receptor type 1B (Homo sapiens) (UniProt P49286); test: Agonist activity at human MT2 receptor expressed in HEK293 cells incubated for 1 hr by Fluo-8 dye based calcium assay; procedure, shortened: as §1
# T3 sequence (whole entry): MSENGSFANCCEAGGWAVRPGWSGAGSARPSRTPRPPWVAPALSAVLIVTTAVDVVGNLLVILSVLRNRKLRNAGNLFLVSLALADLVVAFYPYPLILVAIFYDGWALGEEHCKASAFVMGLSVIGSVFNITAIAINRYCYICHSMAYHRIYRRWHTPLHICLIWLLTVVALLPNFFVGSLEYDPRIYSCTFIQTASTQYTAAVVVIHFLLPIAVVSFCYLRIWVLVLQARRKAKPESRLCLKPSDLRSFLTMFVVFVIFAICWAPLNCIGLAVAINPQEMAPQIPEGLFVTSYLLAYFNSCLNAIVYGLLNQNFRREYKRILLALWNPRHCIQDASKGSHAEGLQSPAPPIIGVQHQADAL
# [4] = target: Melatonin receptor type 1A (Homo sapiens) (UniProt P48039); test: Agonist activity at human MT1 receptor expressed in HEK293 cells incubated for 1 hr by Fluo-8 dye based calcium assay; procedure, shortened: as §1
# Melatonin receptor type 1A (Homo sapiens), sequence (P48039 whole entry): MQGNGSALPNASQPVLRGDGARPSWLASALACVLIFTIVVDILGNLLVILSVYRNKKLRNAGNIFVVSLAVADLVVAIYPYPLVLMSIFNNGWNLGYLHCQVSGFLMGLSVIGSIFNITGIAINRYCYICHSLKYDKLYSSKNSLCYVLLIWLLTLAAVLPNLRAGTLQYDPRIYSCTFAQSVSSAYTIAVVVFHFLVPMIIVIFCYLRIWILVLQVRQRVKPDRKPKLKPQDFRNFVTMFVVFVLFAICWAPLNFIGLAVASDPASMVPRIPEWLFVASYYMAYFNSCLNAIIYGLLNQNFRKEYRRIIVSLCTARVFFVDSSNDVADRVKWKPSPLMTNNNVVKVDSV
Activity [1],Activity [2],Activity [3],Activity [4],SMILES
inactive,inactive,Active,Active,C=CC(C)(C)c1[nH]c2ccccc2c1[C@@H]1[C@@H](c2c(C(C)(C)C=C)[nH]c3ccccc23)[C@@]2(NC(=O)[C@@H](C)NC2=O)[C@]12NC(=O)[C@@H](C)NC2=O
inactive,inactive,Active,Active,C=CC(C)(C)c1[nH]c2ccccc2c1[C@H]1[C@H](c2c(C(C)(C)C=C)[nH]c3ccccc23)[C@]2(NC(=O)[C@H](C)NC2=O)[C@@]12NC(=O)[C@H](C)NC2=O
inactive,inactive,52.4%,11.3%,C=CC(C)(C)c1[nH]c2ccccc2c1[C@H]1[C@H](c2c(C(C)(C)C=C)[nH]c3ccccc23)[C@]2(NC(=O)[C@@H](C)NC2=O)[C@@]12NC(=O)[C@@H](C)NC2=O
inactive,inactive,Active,Active,C=CC(C)(C)c1[nH]c2ccccc2c1[C@@H]1[C@@H](c2c(C(C)(C)C=C)[nH]c3ccccc23)[C@@]2(NC(=O)[C@H](C)NC2=O)[C@]12NC(=O)[C@H](C)NC2=O
